A selection: hits, their analogues and other compounds. The true share with any hit is near 1.5%.
SENP1 inh = blocks the human SENP1 SUMO protease catalytic domain. recombinant SENP1 catalytic domain, CyPet-SUMO1-YPet FRET cleavage. inhibition, % at 10 µM. 360,000 compounds, 0.21% hits. AID 624204;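 active = inhibition at least 30% at 10 µM, raw YFP signal under a set limit, fluorescence ratio 0.5 to 1.5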;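 note: 0% = enzyme with DMSO and 100% = no enzyme wells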
Target sequence (Q9P0U3 419-644 limits assumed): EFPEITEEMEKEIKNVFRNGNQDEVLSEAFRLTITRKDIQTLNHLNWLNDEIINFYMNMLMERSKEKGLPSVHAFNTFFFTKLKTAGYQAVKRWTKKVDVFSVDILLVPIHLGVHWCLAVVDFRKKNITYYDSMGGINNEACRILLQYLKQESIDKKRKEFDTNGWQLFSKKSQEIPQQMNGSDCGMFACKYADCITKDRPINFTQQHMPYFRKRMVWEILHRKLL
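Test system: human SENP1 catalytic domain; medium: Tris pH 8 buffer plus EDTA, NaCl, BME, BSA, NP40, catalase; incubation: 50 min reaction at room temperature; technique: FRET, CFP and YFP emission; controls: no-enzyme low control and enzyme-plus-DMSO high control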
VLA-4 inh = inhibition in a human VLA-4 binding assay. inhibition, % (about 7 µM as worked out from the volumes in the protocol). AID 2557. P13612. 330,000 compounds, 0.2% hits. VLA-4 expressing cells, ligand binding flow cytometry; in the data active = inhibition above about 50%
Platelet DG rel = modulates dense granule release in human platelets; inhibition, %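 (compounds screened at 7.5 µM in platelet-rich plasma)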; AID 1663; 300,000 compounds, 0.22% hits; human platelet-rich plasma, SFLLRN dense granule ATP release, luminescence;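 active = mean replicate score, as percent of positive control, at or above 50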
Myeloid diff MLP = promotes myeloid progenitor differentiation | ER-HoxA9 myeloid progenitors, lysozyme-GFP differentiation, flow cytometry | calls only at 10 µM | 360,000 compounds, 1% hits | AID 624256;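 active = normalized GFP-positive differentiation at or above the plate's own cutoff, the solvent-only control mean plus 3 SD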;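 note: cells exposed to compound for four days before flow analysis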
Myeloid diff = promotes myeloid progenitor differentiation. shares compounds with Myeloid diff MLP. ER-HoxA9 myeloid progenitors, GFP/Mac1 double-positive flow. calls only. 2,300 compounds, 2% hits;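 active = share of green or green-and-red cells above 9 and 9% in run 1 or 4 and 3% in run 2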
GFP autofluor = compound fluorescence in myeloid differentiation counter-screen; AID 651707; shares compounds with Myeloid diff MLP; 2,300 compounds, 7.4% hits; ER-HoxA9 myeloid progenitors, no estrogen, GFP autofluorescence flow cytometry; vehicle wells 0%, positive control 100%; fluorescence response, % (test concentration not listed);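 active = over 5% cells positive for green fluorescent reporter, or over 2% positive for both it and APC stain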;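 note: range taken on the double positive population between DMSO and positive control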
Starred values were filed as active, the others as inactive; i = inactive; . = no result given; + = active, no number.

SMILES | SENP1 inh | VLA-4 inh | Platelet DG rel | Myeloid diff MLP | Myeloid diff | GFP autofluor
CCS(=O)(=O)c1nc(S(=O)(=O)c2ccc(Cl)cc2)c(N2CCOCC2)s1 | 1.0 | 7.7 | -4.6 | i | i | 0.0
Cn1c(C(=O)NCCCN2CCOCC2)cc2c(=O)n(C)c3ccccc3c21 | 1.0 | -17.9 | -0.9 | i | . | .
CCOc1cc(/C=N/NC(=O)c2ccc3c(c2)OCCO3)cc(Br)c1O | -5.8 | 13.5 | 0.4 | i | . | .
O=C(Nc1ccc(Cl)cn1)c1ccccc1SCc1ccccc1 | -0.3 | 7.4 | 13.0 | . | . | .
COc1ccc2[nH]c3c(=O)n(CCc4ccccc4)cnc3c2c1 | -0.9 | -6.5 | -91.4 | i | . | .
COc1ccc2cc(C#N)c(SCC(=O)N3CCCC3)nc2c1 | -26.9 | -4.4 | 6.5 | i | . | .
N#Cc1c(N)nc(SC2CCCCC2=O)c(C#N)c1-c1ccco1 (stereo not given) | -20.5 | -5.3 | -0.2 | i | i | 0.8
Cc1c(NC(=O)COc2ccccc2Cl)c(=O)n(-c2ccccc2)n1C | 3.4 | 8.5 | . | i | . | .
COc1ccc(N2C(c3ccsc3)=Cc3cc4c(cc3C2c2c[nH]c3ccccc23)OCO4)cc1 (stereo not given) | 10.9 | . | . | + | i | 2.2
CCCSC1=C(C#N)C(c2cc(OC)ccc2OC)CC(=O)N1 (stereo not given) | 1.7 | 39.2 | -2.2 | i | i | 0.8
Cc1cc(Br)cnc1NC(=S)Nc1ccc(F)cc1F | 1.8 | 5.1 | -10.4 | i | . | .
CC1CCN(CCCNC(=O)c2cc3c(=O)n(C)c4ccccc4c3n2C)CC1 | -10.6 | -11.4 | -1.4 | i | i | 0.0
CCCCCCCNc1cccc(C)c1 | -1.0 | -14.7 | -18.8 | i | i | 0.6
CCOC(=O)c1ccc(-c2ccc(N3C(c4ccsc4)=Cc4ccc(F)cc4C3c3c[nH]c4ccc(C#N)cc34)cc2)cc1F (stereo not given) | -29.5 | . | . | i | . | .
O=C1NCCN1c1ccc(CN2CCN(C3CCCCC3)C(CCO)C2)cc1 (stereo not given) | -1.2 | 14.4 | 6.5 | i | i | 0.0
NC(N)=NCC(O)CN(c1ccccc1)c1ccccc1 (stereo not given) | 1.2 | 23.5 | -2.8 | i | . | .
CN(C)c1ccc(NC(=O)CN2CCC(O)(c3ccccc3)CC2)cc1 | 1.5 | 14.4 | -20.3 | i | i | 0.0
O=C(Nc1ccc2c(c1)OCCO2)c1ccc(Br)c(S(=O)(=O)N2CCOCC2)c1 | 1.7 | . | . | i | . | .
c1ccc(CNc2ncnc3scc(-c4cccs4)c23)nc1 | 2.5 | 2.6 | 9.1 | i | i | 0.9
CCOC(=O)C1(Cc2cccc(Cl)c2)CCCN(C(=O)CCN2CCCC2=O)C1 (stereo not given) | 1.7 | 2.6 | -7.1 | i | . | .
CC(CNC(=O)COC(=O)c1cccnc1Cl)c1ccccc1 (stereo not given) | 1.5 | . | . | i | . | .
COc1cccc(CC(NC(C)=O)C(=O)NC2CCN(C(=O)c3ccc(Cl)cc3)CC2)c1 (stereo not given) | -0.9 | . | 8.7 | i | . | .
CCCC[n+]1ccn(C2=C([O-])c3ccccc3C(=O)/C2=N\S(=O)(=O)c2ccc(Br)cc2)c1 | 2.3 | -2.8 | -3.8 | i | i | 0.5
COc1ccc(-c2ccc3oc(-c4ccc(OC)cc4)c(C#CCO)c3c2)cc1 | 0.8 | -11.3 | 0.3 | + | i | 0.0
CCc1nc2c(OCc3c(C)noc3C)cccn2c1N(C)C(=O)C(C)C | -1.4 | . | . | i | . | .
SMILES | SENP1 inh | VLA-4 inh | Platelet DG rel | Myeloid diff MLP | Myeloid diff | GFP autofluor
Cc1nc2nc(-c3ccccc3)[nH]n2c(=O)c1C | 2.8 | 2.3 | 4.5 | i | i | 0.5
COc1cc(OC)cc(C(=O)NC(C(=O)NNC(=O)c2ccc(C)cc2)C(C)C)c1 (stereo not given) | -0.4 | -6.2 | . | i | . | .
C=CCn1c(=O)c2ccccc2n2c(SCC(=O)NCC)nnc12 | -0.4 | -25.1 | 3.0 | i | . | .
CCC(Oc1ccccc1)C(=O)N(C)CC(=O)N(CC(C)C)c1c(N)n(CC(C)C)c(=O)[nH]c1=O (stereo not given) | 1.3 | 11.8 | 3.2 | i | . | .
CC1(C)N=C(N)NC(Nc2ccc(Br)cc2)=N1 | 0.2 | 24.0 | 3.2 | + | i | 0.7
CCCCOCCCNC(=O)N[C@H](C(=O)OC)C(C)C | -0.7 | 8.6 | 3.1 | + | i | 0.0
Cc1cccc(N2CCN(C(=O)c3ccc4nc(N5CCCCC5)sc4c3)CC2)c1C | 1.6 | 1.9 | 2.3 | i | . | .
COc1ccc(/C=C2\SC(=S)N(NS(=O)(=O)c3ccc(C)cc3)C2=O)c(OC)c1 | -11.6 | 1.8 | -7.7 | i | i | 0.0
COc1cc(NC(=O)CCC(=O)c2cccs2)cc(OC)c1 | -2.3 | 20.3 | 20.9 | i | . | .
O=C(Nc1ccc2c(c1)OCO2)c1ccc(Br)c(S(=O)(=O)N2CCCC2)c1 | -0.4 | 12.9 | 0.8 | + | i | 0.0
COc1ccc(NS(=O)(=O)c2cc(NC(=O)c3sccc3C)ccc2N2CCOCC2)cc1 | 2.0 | 4.4 | 9.0 | + | i | 0.2
O=C(c1ccccc1Cl)N1CCC(N2CCC(C(=O)N3CCCC3)CC2)CC1 | -7.9 | 8.9 | 4.1 | i | . | .
Nc1nc2ccc([N+](=O)[O-])cc2[nH]1 | 1.1 | -2.5 | -1.7 | i | . | .
CCCN1C(=O)/C(=C\C=C2/Sc3ccccc3N2CC)SC1=S | . | . | 5.2 | . | . | .
Nc1cccc(C#Cc2ccc3c(c2)C(=O)/C(=C/c2ccsc2)O3)c1 | -8.1 | 14.5 | . | i | i | 0.0
Nc1ccc2c(C(F)(F)F)cc(C(F)(F)F)nc2n1 | -11.1 | 2.1 | 1.7 | i | . | .
CCN1C(=O)[C@H]2[C@H]3CN=C(SCc4ccccc4)N3[C@@](Cc3ccccc3)(C(=O)OC)[C@H]2C1=O | 2.5 | . | . | i | i | 0.8
O=C(Nc1ccc2c(c1)OCO2)C1CCN(S(=O)(=O)c2ccc3c(c2)OCCO3)CC1 | 3.6 | -6.5 | -3.7 | i | i | 0.3
O=C1COc2ccc(C(=O)/C=C/c3ccccc3)cc2N1 | 1.6 | 14.2 | -7.4 | i | i | 0.0
CCCCn1c(N)c(N(CC(C)C)C(=O)Cc2ccc(S(=O)(=O)N3CCOCC3)s2)c(=O)[nH]c1=O | 53.7 | . | . | + | + | 0.0
COc1ccc(C(=O)NC2CCCc3c2cnn3-c2cccc(C)c2C)o1 (stereo not given) | -0.6 | -97.0 | 8.8 | i | . | .
Nc1ccc(C(=O)N/N=C/c2ccc(N3CCOCC3)s2)cc1 | -39.5 | -21.3 | . | i | . | .
O=C(CCS(=O)(=O)c1ccc(Br)cc1)NCCC1=CCCCC1 | -5.2 | 8.1 | 7.0 | i | . | .
O=C(NCc1ccc2c(c1)OCO2)C1CCC(CNS(=O)(=O)c2cccc3nsnc23)CC1 (stereo not given) | 2.4 | -14.8 | 26.0 | i | . | .

High-throughput results from PubChem.
